Data published in PMC7688577 (FASEB journal : official publication of the Federation of …, 2020).

What was measured:
P23H rhodopsin [1] = target: T1, P23H rhodopsin (Mus musculus, UniProt P15409, P23H); test: Non-radioactive pulse-chase assay in NIH3T3; type: cell-based; settings: 10 μM; for Rate of Rho^P23H degradation (Pulse-chase): NIH3T3(RHO^P23H/GFP) cells, 24 h chase, vs DMSO control
Summary of the method: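 Non-radioactive pulse-chase. Cells (3 × 10⁵/well, 24-well) were grown overnight, starved in Met-free DMEM for 1 h, then pulsed with 50 μM L-AHA for 4 h (50 μM Met as negative control). Chase was 24 h in DMEM with 2 mM Met ± 10 μM test compound. Lysates (200 μg) were clicked with 5 μM BTN-sDIBO for 1 h at 37 °C, immunoprecipitated with 1D4, eluted at pH 2.8, dot-blotted and probed with HRP-streptavidin. Values normalized to DMSO on the same membrane; N=3, unpaired two-tailed t-test.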

[2] = target: P23H rhodopsin fused with Renilla luciferase (Mus musculus, UniProt P15409, P23H); test: Rluc reporter assay in Hek293; type: cell-based; settings: for Rluc assay Hek293 (RHO^P23H-Rluc) Efficacy: DMSO = 0%, 1 mM Evans Blue = -100%; for EC50: read-out: Rluc assay Hek293 (RHO^P23H-Rluc) EC50, 24 h treatment, dose response
RHO transcripts = test: qPCR of RHO transcripts in NIH3T3; type: cell-based, mouse; settings: 10 μM; for Rho mRNA level (qPCR): NIH3T3(RHO^P23H/GFP) cells, vs DMSO control; for Rho mRNA level (qPCR) / WT and P23H rhodopsin transcripts in comparison to DMSO control: 24 h
Summary of the method: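 NIH3T3 cells stably expressing WT or P23H rhodopsin (GFP lines) were seeded in 24-well plates at 2.5×10⁵ cells/well and cultured overnight at 37 °C, 5% CO₂. They were then exposed to test compound in culture medium for 24 h. RNA was precipitated by centrifugation at 12,000×g for 10 min at 4 °C, washed with 75% ethanol, air-dried and dissolved in nuclease-free water before qPCR.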

P23H rhodopsin [3] = target: T1, P23H rhodopsin; test: Rhodopsin dot blot of NIH3T3; type: cell-based; settings: NIH3T3(RHO^P23H/GFP) cells, 10 μM, 24 h, vs DMSO control
Summary of the method: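 NIH3T3(RHO^P23H/GFP) cells were seeded at 2.5 × 10⁴/well in 96-well plates, attached 4 h, then given medium with 2× test compound to reach 10 μM final for 24 h. Cells were PBS-washed and lysed in RIPA with protease inhibitors plus 6 s sonication. Of each well's lysate, 90% was dotted on nitrocellulose, air-dried and probed with 0.1 μg/mL HRP-1D4. Densitometry was normalized to DMSO.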

[4] = system: rhodopsin mutants (T4R, P23H, P53R, C110Y, D190N, P267L); type: cell-based, mouse; settings: U2OS cells; T4R, P23H, P53R, C110Y, D190N, P267L mutants
Summary of the method: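 U2OS stable lines expressed WT or mutant mouse rhodopsin fused to Venus. Cells were transfected with pcDNA3.1 Zeo constructs, kept 48 h in DMEM/10% FBS, then selected with 400 μg/mL Zeocin. Stable cells were treated with test compound at 10 μM and immunostained for rhodopsin.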

[5] = system: WT rhodopsin fused with Renilla luciferase; test: Rluc reporter counter assay in Hek293; type: cell-based, mouse; settings: DMSO = 0%, 1 mM Evans Blue = -100%; NA = no dose response effect
Summary of the method: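 HEK293 cells stably expressing WT rhodopsin–Rluc, run as the HTS reporter assay: cells spun 300 × g 30 s, cultured overnight at 37 °C, 5% CO2; test compound in DMSO pin-transferred. ViviREN (50 μM solution in PBS) added, 1 h dim light, room temperature; luminescence read. Score = (RLU_compound − RLU_DMSO)/(RLU_DMSO − RLU_Evans Blue) ×100; 10 μM triplicates and dose-response.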

P23H rhodopsin [6] = target: T1, P23H rhodopsin; test: Image-based; type: cell-based; settings: for Image-based assay NIH3T3 (RHO^P23H/GFP) Efficacy: DMSO = 0%, secondary antibody only = -100%; for EC50: read-out: Image-based assay NIH3T3 (RHO^P23H/GFP) EC50, 24 h treatment, 8-10 doses
[7] = both NIH3T3(RHO^P23H/GFP) and NIH3T3(RHO^WT/GFP) cells

SMILES | BTN-AHA labeled P23H rhodopsin at 24 h of chase in comparison to DMSO control (P23H rhodopsin [1]) | Rluc assay Hek293 (RHO^P23H-Rluc) Efficacy [2] [%] | EC50 [2] [µM] | Rho protein level (Dot blot) (P23H rhodopsin [3]) | Image-based assay NIH3T3 (RHO^P23H/GFP) Efficacy (P23H rhodopsin [6]) [%] | EC50 (P23H rhodopsin [6]) [µM] | Rate of Rho^P23H degradation (Pulse-chase) (P23H rhodopsin [1]) | Increase of rhodopsin transcripts compared to DMSO control (RHO transcripts; [7]) | Immunofluorescence intensities of rhodopsin mutants [4] | Rluc assay Hek293 (RHO^WT-Rluc) Efficacy [5] [%] | Rho mRNA level (qPCR) (RHO transcripts) | WT and P23H rhodopsin transcripts in comparison to DMSO control (RHO transcripts; [7])
NCC(=O)COP(=O)(O)O [CL-005] | significantly reduced | −78.2 | 6.6 | Down | −72.7 | 1.3 |  | up to 2 fold | reduced | −57.9 |  | 
O=[N+]([O-])c1ccc(Cl)c([N+](=O)[O-])c1 [CL-006] |  | −66.2 | 1.7 | Down | −76.4 | 2.2 | No Change |  |  | −42.9 | Down | reduced non-selectively
CC(=O)OC(CC(=O)O)C[N+](C)(C)C (stereo not drawn) [CL-002] | significantly reduced | −86.1 | 2 | Down | −61.0 | 1.6 |  |  | reduced | −62.0 | Down | reduced non-selectively
CCC(C)(O)C(O)C(=O)O (stereo not drawn) [CL-008] |  | −89.5 | 0.93 | Down | −70.1 | 1.6 | No Change |  |  | −52.7 | Down | reduced non-selectively
CC(=O)OC(CC(=O)[O-])C[N+](C)(C)C (stereo not drawn) [CL-001] | significantly reduced | −69.4 | 1.1 | Down | −83.6 | 2.1 |  |  | reduced | −44.3 | Down | reduced non-selectively

More lines, in order of falling EC50 [2], values ahead:

BTN-AHA labeled P23H rhodopsin at 24 h of chase in comparison to DMSO control (P23H rhodopsin [1]) | Rluc assay Hek293 (RHO^P23H-Rluc) Efficacy [2] [%] | EC50 [2] [µM] | Rho protein level (Dot blot) (P23H rhodopsin [3]) | Image-based assay NIH3T3 (RHO^P23H/GFP) Efficacy (P23H rhodopsin [6]) [%] | EC50 (P23H rhodopsin [6]) [µM] | Rate of Rho^P23H degradation (Pulse-chase) (P23H rhodopsin [1]) | SMILES | Increase of rhodopsin transcripts compared to DMSO control (RHO transcripts; [7]) | Immunofluorescence intensities of rhodopsin mutants [4] | Rluc assay Hek293 (RHO^WT-Rluc) Efficacy [5] [%] | Rho mRNA level (qPCR) (RHO transcripts) | WT and P23H rhodopsin transcripts in comparison to DMSO control (RHO transcripts; [7])
significantly reduced | −72.5 | 13 | Down | −72.7 | 2.9 |  | CCn1cnc2c(N)ncnc21 [CL-007] |  | reduced | −51.7 | Down | reduced non-selectively
 | −68.6 | 1.6 | Down | −70.7 | 0.47 | No Change | CC(O)CN (stereo not drawn) [CL-004] |  |  | −45.5 | Down | reduced non-selectively
 | −65.3 | 0.89 | Down | −46.1 | 0.6 | No Change | O=C(O)C1=CC=CC(O)C1O (stereo not drawn) [CL-003] |  |  | −37.7 | Down | reduced non-selectively
